Laboratory results published in ChEMBL document CHEMBL4689842, “EUbOPEN Chemogenomics Library wave 1” (2021).

Test system: HEK-293T
Assay: Multiplex assay against HEK293T;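 on Population Tubulin-Different-Phenotype (%): share of the cells with healthy nuclei that show this phenotype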
Format: toxicity, cell-based
Details: human
Procedure, shortened: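 Four dyes were applied at seeding to live cells: Hoechst33342, BioTracker Green Microtubule Cytoskeleton Dye, MitoTracker Red and Annexin V Alexa Fluor 680. Imaging after compound addition used a CQ1 microscope at 37°C and 5% CO2. CellPathfinder machine-learning gating then sorted cells into Hoechst high-intensity objects or normal cells, normal cells into healthy, pyknosed or fragmented nuclei, and pyknosed cells into mitotic or apoptotic, with tubulin, mitochondrial-mass and membrane-permeability phenotypes given as per cents of healthy-nucleus cells.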

[1] = 12 h, 1 µM, compound concentration 1 uM, replicate 1
[2] = 12 h, 1 µM, compound concentration 1 uM, replicate 2
[3] = 12 h, 10 µM, compound concentration 10 uM, replicate 1
[4] = 12 h, 10 µM, compound concentration 10 uM, replicate 2
[5] = 24 h, 1 µM, compound concentration 1 uM, replicate 1
[6] = 24 h, 1 µM, compound concentration 1 uM, replicate 2
[7] = 24 h, 10 µM, compound concentration 10 uM, replicate 1
[8] = 24 h, 10 µM, compound concentration 10 uM, replicate 2

With CNC(=O)c1cc(Oc2ccc(NC(=O)Nc3cc(C(C)(C)C)nn3-c3ccc4ncccc4c3)c(F)c2)ccn1 [REBASTINIB] the “Population Apoptotic (%)” value [1] was 22%, the “Population Fragmented Nuclei (%)” value [1] was 22% and the “Population Healthy Nuclei (%)” value [1] was 66%. For the same compound, the “Population Hoechst High Intensity Objects (%)” value [1] was 15%, the “Population Membrane Permeable-Phenotype (%)” value [1] was 11% and the “Population Mitochondria Different-Phenotype (%)” value [1] was 4%. The “Population Mitotic Cells (%)” value [1] was 77%, the “Population Normal (%)” value [1] was 84% and the “Population Pyknosed Nuclei (%)” value [1] was 10%. For the same compound, the “Population Tubulin-Different-Phenotype (%)” value [1] was 3%, the “Total Cell Count” value [1] was 638 and the “Population Apoptotic (%)” value [2] was 11%. For the same compound, the “Population Fragmented Nuclei (%)” value [2] was 11%, the “Population Healthy Nuclei (%)” value [2] was 85% and the “Population Hoechst High Intensity Objects (%)” value [2] was 4%. The “Population Membrane Permeable-Phenotype (%)” value [2] was 7%, the “Population Mitochondria Different-Phenotype (%)” value [2] was 3% and the “Population Mitotic Cells (%)” value [2] was 88%. The “Population Normal (%)” value [2] was 95%, the “Population Pyknosed Nuclei (%)” value [2] was 3% and the “Population Tubulin-Different-Phenotype (%)” value [2] was 6%. For the same compound, the “Total Cell Count” value [2] was 1893, the “Population Apoptotic (%)” value [3] was 29% and the “Population Fragmented Nuclei (%)” value [3] was 11%. The “Population Healthy Nuclei (%)” value [3] was 41%, the “Population Hoechst High Intensity Objects (%)” value [3] was 16% and the “Population Membrane Permeable-Phenotype (%)” value [3] was 13%. For the same compound, the “Population Mitochondria Different-Phenotype (%)” value [3] was 34%, the “Population Mitotic Cells (%)” value [3] was 70% and the “Population Normal (%)” value [3] was 83%. For the same compound, the “Population Pyknosed Nuclei (%)” value [3] was 46%, the “Population Tubulin-Different-Phenotype (%)” value [3] was 88% and the “Total Cell Count” value [3] was 515. The “Population Apoptotic (%)” value [4] was 35%, the “Population Fragmented Nuclei (%)” value [4] was 3% and the “Population Healthy Nuclei (%)” value [4] was 78%. The “Population Hoechst High Intensity Objects (%)” value [4] was 6%, the “Population Membrane Permeable-Phenotype (%)” value [4] was 9% and the “Population Mitochondria Different-Phenotype (%)” value [4] was 55%. For the same compound, the “Population Mitotic Cells (%)” value [4] was 64%, the “Population Normal (%)” value [4] was 93% and the “Population Pyknosed Nuclei (%)” value [4] was 18%. The “Population Tubulin-Different-Phenotype (%)” value [4] was 97%, the “Total Cell Count” value [4] was 672 and the “Population Apoptotic (%)” value [5] was 13%. The “Population Fragmented Nuclei (%)” value [5] was 19%, the “Population Healthy Nuclei (%)” value [5] was 74% and the “Population Hoechst High Intensity Objects (%)” value [5] was 12%. For the same compound, the “Population Membrane Permeable-Phenotype (%)” value [5] was 23%, the “Population Mitochondria Different-Phenotype (%)” value [5] was 2% and the “Population Mitotic Cells (%)” value [5] was 86%. The “Population Normal (%)” value [5] was 87%, the “Population Pyknosed Nuclei (%)” value [5] was 5% and the “Population Tubulin-Different-Phenotype (%)” value [5] was 3%. The “Total Cell Count” value [5] was 727, the “Population Apoptotic (%)” value [6] was 3% and the “Population Fragmented Nuclei (%)” value [6] was 28%. For the same compound, the “Population Healthy Nuclei (%)” value [6] was 69%, the “Population Hoechst High Intensity Objects (%)” value [6] was 8% and the “Population Membrane Permeable-Phenotype (%)” value [6] was 9%. The “Population Mitochondria Different-Phenotype (%)” value [6] was 0%, the “Population Mitotic Cells (%)” value [6] was 96% and the “Population Normal (%)” value [6] was 91%. The “Population Pyknosed Nuclei (%)” value [6] was 1%, the “Population Tubulin-Different-Phenotype (%)” value [6] was 7% and the “Total Cell Count” value [6] was 2966. The “Population Apoptotic (%)” value [7] was 46%, the “Population Fragmented Nuclei (%)” value [7] was 14% and the “Population Healthy Nuclei (%)” value [7] was 44%. The “Population Hoechst High Intensity Objects (%)” value [7] was 15%, the “Population Membrane Permeable-Phenotype (%)” value [7] was 8% and the “Population Mitochondria Different-Phenotype (%)” value [7] was 58%. The “Population Mitotic Cells (%)” value [7] was 53%, the “Population Normal (%)” value [7] was 84% and the “Population Pyknosed Nuclei (%)” value [7] was 40%. For the same compound, the “Population Tubulin-Different-Phenotype (%)” value [7] was 92%, the “Total Cell Count” value [7] was 485 and the “Population Apoptotic (%)” value [8] was 43%. The “Population Fragmented Nuclei (%)” value [8] was 3%, the “Population Healthy Nuclei (%)” value [8] was 81% and the “Population Hoechst High Intensity Objects (%)” value [8] was 5%. The “Population Membrane Permeable-Phenotype (%)” value [8] was 7%, the “Population Mitochondria Different-Phenotype (%)” value [8] was 63% and the “Population Mitotic Cells (%)” value [8] was 56%. For the same compound, the “Population Normal (%)” value [8] was 94%, the “Population Pyknosed Nuclei (%)” value [8] was 15% and the “Population Tubulin-Different-Phenotype (%)” value [8] was 98%. For the same compound, the “Total Cell Count” value [8] was 674.
N#Cc1cnc(Nc2cc(NC[C@H]3CNCCO3)c(C(F)(F)F)cn2)cn1 [SRA-737] was tested, and the “Population Apoptotic (%)” value [1] was 16%, the “Population Fragmented Nuclei (%)” value [1] was 13% and the “Population Healthy Nuclei (%)” value [1] was 66%. For the same compound, the “Population Hoechst High Intensity Objects (%)” value [1] was 13%, the “Population Membrane Permeable-Phenotype (%)” value [1] was 3% and the “Population Mitochondria Different-Phenotype (%)” value [1] was 3%. For the same compound, the “Population Mitotic Cells (%)” value [1] was 83%, the “Population Normal (%)” value [1] was 86% and the “Population Pyknosed Nuclei (%)” value [1] was 19%. For the same compound, the “Population Tubulin-Different-Phenotype (%)” value [1] was 3%, the “Total Cell Count” value [1] was 617 and the “Population Apoptotic (%)” value [2] was 12%. The “Population Fragmented Nuclei (%)” value [2] was 11%, the “Population Healthy Nuclei (%)” value [2] was 84% and the “Population Hoechst High Intensity Objects (%)” value [2] was 2%. The “Population Membrane Permeable-Phenotype (%)” value [2] was 2%, the “Population Mitochondria Different-Phenotype (%)” value [2] was 7% and the “Population Mitotic Cells (%)” value [2] was 87%. For the same compound, the “Population Normal (%)” value [2] was 97%, the “Population Pyknosed Nuclei (%)” value [2] was 3% and the “Population Tubulin-Different-Phenotype (%)” value [2] was 5%. The “Total Cell Count” value [2] was 2034, the “Population Apoptotic (%)” value [3] was 20% and the “Population Fragmented Nuclei (%)” value [3] was 10%. The “Population Healthy Nuclei (%)” value [3] was 69%, the “Population Hoechst High Intensity Objects (%)” value [3] was 14% and the “Population Mitochondria Different-Phenotype (%)” value [3] was 6%. The “Population Mitotic Cells (%)” value [3] was 79%, the “Population Normal (%)” value [3] was 85% and the “Population Pyknosed Nuclei (%)” value [3] was 20%. The “Population Tubulin-Different-Phenotype (%)” value [3] was 5%, the “Total Cell Count” value [3] was 721 and the “Population Apoptotic (%)” value [4] was 13%. The “Population Fragmented Nuclei (%)” value [4] was 6%, the “Population Healthy Nuclei (%)” value [4] was 85% and the “Population Hoechst High Intensity Objects (%)” value [4] was 3%. The “Population Membrane Permeable-Phenotype (%)” value [4] was 2%, the “Population Mitochondria Different-Phenotype (%)” value [4] was 16% and the “Population Mitotic Cells (%)” value [4] was 86%. For the same compound, the “Population Normal (%)” value [4] was 96%, the “Population Pyknosed Nuclei (%)” value [4] was 8% and the “Population Tubulin-Different-Phenotype (%)” value [4] was 16%. The “Total Cell Count” value [4] was 1376, the “Population Apoptotic (%)” value [5] was 9% and the “Population Fragmented Nuclei (%)” value [5] was 10%. The “Population Healthy Nuclei (%)” value [5] was 77%, the “Population Hoechst High Intensity Objects (%)” value [5] was 7% and the “Population Membrane Permeable-Phenotype (%)” value [5] was 5%. The “Population Mitochondria Different-Phenotype (%)” value [5] was 2%, the “Population Mitotic Cells (%)” value [5] was 90% and the “Population Normal (%)” value [5] was 92%. For the same compound, the “Population Pyknosed Nuclei (%)” value [5] was 11%, the “Population Tubulin-Different-Phenotype (%)” value [5] was 4% and the “Total Cell Count” value [5] was 740. The “Population Apoptotic (%)” value [6] was 5%, the “Population Fragmented Nuclei (%)” value [6] was 34% and the “Population Healthy Nuclei (%)” value [6] was 63%. For the same compound, the “Population Hoechst High Intensity Objects (%)” value [6] was 4%, the “Population Membrane Permeable-Phenotype (%)” value [6] was 8% and the “Population Mitochondria Different-Phenotype (%)” value [6] was 1%. For the same compound, the “Population Mitotic Cells (%)” value [6] was 94%, the “Population Normal (%)” value [6] was 95% and the “Population Pyknosed Nuclei (%)” value [6] was 2%. The “Population Tubulin-Different-Phenotype (%)” value [6] was 10%, the “Total Cell Count” value [6] was 3420 and the “Population Apoptotic (%)” value [7] was 25%. The “Population Fragmented Nuclei (%)” value [7] was 10%, the “Population Healthy Nuclei (%)” value [7] was 70% and the “Population Hoechst High Intensity Objects (%)” value [7] was 10%. The “Population Membrane Permeable-Phenotype (%)” value [7] was 4%, the “Population Mitochondria Different-Phenotype (%)” value [7] was 6% and the “Population Mitotic Cells (%)” value [7] was 75%. For the same compound, the “Population Normal (%)” value [7] was 89%, the “Population Pyknosed Nuclei (%)” value [7] was 18% and the “Population Tubulin-Different-Phenotype (%)” value [7] was 15%. For the same compound, the “Total Cell Count” value [7] was 729, the “Population Apoptotic (%)” value [8] was 21% and the “Population Fragmented Nuclei (%)” value [8] was 12%. The “Population Healthy Nuclei (%)” value [8] was 64%, the “Population Hoechst High Intensity Objects (%)” value [8] was 8% and the “Population Membrane Permeable-Phenotype (%)” value [8] was 7%. The “Population Mitochondria Different-Phenotype (%)” value [8] was 17%, the “Population Mitotic Cells (%)” value [8] was 78% and the “Population Normal (%)” value [8] was 91%. For the same compound, the “Population Pyknosed Nuclei (%)” value [8] was 22%, the “Population Tubulin-Different-Phenotype (%)” value [8] was 44% and the “Total Cell Count” value [8] was 1254.
